Experiment [1] concerns the target T1, B2 bradykinin receptor (Cavia porcellus, UniProt O70526).
T1 sequence (O70526 whole entry): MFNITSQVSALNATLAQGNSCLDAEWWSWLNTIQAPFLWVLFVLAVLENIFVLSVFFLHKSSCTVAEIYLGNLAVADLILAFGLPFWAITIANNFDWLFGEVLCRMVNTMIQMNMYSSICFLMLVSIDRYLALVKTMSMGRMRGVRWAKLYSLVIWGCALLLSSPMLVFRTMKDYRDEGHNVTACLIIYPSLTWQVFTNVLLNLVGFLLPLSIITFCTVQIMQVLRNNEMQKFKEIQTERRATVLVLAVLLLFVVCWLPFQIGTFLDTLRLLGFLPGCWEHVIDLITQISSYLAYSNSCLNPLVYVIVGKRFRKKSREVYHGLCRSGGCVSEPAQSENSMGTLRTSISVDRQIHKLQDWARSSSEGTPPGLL
In words: Concentration required to inhibit specific binding of [3H]BK at 0.06 nM to Bradykinin receptor B2 in guinea pig ileum membrane preparations by 50%. In kind it is cell membranes. In a few lines:
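Guinea pig ileal membranes (100000g pellet, pH 6.8 TES buffer with phenanthroline, bacitracin, DTT, captopril, 0.1% BSA), 0.2 mg protein/mL, incubated with 0.06 nM [3H]BK and compounds 60 min at room temperature; final DMSO below 3%. Filtration on glass fiber filters, scintillation counting; nonspecific binding with 1 µM BK. Three experiments in duplicate.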

Experiment [2] concerns Cavia porcellus. The experiment can be described thus: Compound tested in vivo for inhibition of Bradykinin induced Bronchoconstriction in anaesthetized guinea pig.(P<0.01); % Inhibition at 3.2 mg/Kg p,o. It counts as functional. In outline:
(§1)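 Male Hartley guinea pigs (470-750 g), fasted overnight, anesthetized with pentobarbital 30 mg/kg ip, cannulated (trachea, jugular vein, esophagus), ventilated 10 mL/kg at 60 breaths/min; alcuronium 0.5 mg/kg iv, propranolol 10 mg/kg sc. BK 5 µg/kg iv; peak rise in insufflation pressure (modified Konzett-Rössler).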

Experiment [3] addresses T2, B2 bradykinin receptor (Homo sapiens, UniProt P30411).
T2 sequence (P30411 whole entry): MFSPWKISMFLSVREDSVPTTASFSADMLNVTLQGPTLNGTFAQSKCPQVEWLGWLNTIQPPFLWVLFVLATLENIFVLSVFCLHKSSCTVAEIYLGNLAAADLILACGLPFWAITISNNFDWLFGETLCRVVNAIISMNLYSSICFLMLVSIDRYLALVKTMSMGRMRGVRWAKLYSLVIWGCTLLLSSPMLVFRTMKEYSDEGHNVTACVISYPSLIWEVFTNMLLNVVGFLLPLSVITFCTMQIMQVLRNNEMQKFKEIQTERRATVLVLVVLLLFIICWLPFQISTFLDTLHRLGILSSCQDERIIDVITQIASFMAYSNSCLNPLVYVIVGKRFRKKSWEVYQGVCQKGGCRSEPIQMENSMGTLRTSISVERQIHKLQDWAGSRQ
The experiment can be described thus: Concentration required to inhibit specific binding of [3H]BK at 1.2 nM to A-431 cells (human epidermoid carcinoma) which express Bradykinin receptor B2 by 50%. It counts as cell-based.

Experiment [4] relates to Cavia porcellus. In words: Compound tested in vivo for inhibition of Bradykinin induced Bronchoconstriction in anaesthetized guinea pig.(P<0.05); % Inhibition at 1 mg/Kg p,o. It counts as functional. In outline: as §1
Experiment [5] relates to Cavia porcellus. The experiment can be described thus: Compound tested in vivo for inhibition of Bradykinin induced Bronchoconstriction in anaesthetized guinea pig; % Inhibition at 3.2 mg/Kg p,o. In kind it is functional. In outline: as §1
Experiment [6] has as its system Cavia porcellus. The experiment can be described thus: Compound tested in vivo for inhibition of Bradykinin induced Bronchoconstriction in anaesthetized guinea pig.(P<0.01); % Inhibition at 1 mg/Kg p,o. It counts as functional. In outline:
as §1

Experiment [7] relates to Cavia porcellus. In words: Compound tested in vivo for inhibition of Bradykinin induced Bronchoconstriction in anaesthetized guinea pig.(P<0.01); % Inhibition at 1 mg/kg. p.o. In kind it is functional. Particulars: route oral. In a few lines: as §1
For experiment [8], the system named is Cavia porcellus. The experiment can be described thus: Compound tested in vivo for inhibition of Bradykinin induced Bronchoconstriction in anaesthetized guinea pig.(P<0.001); % Inhibition at 3.2 mg/Kg p,o. It counts as functional. In outline: as §1
The test system of experiment [9] is Cavia porcellus. The experiment can be described thus: Compound tested in vivo for inhibition of Bradykinin induced Bronchoconstriction in anaesthetized guinea pig.(P<0.001); % Inhibition at 1 mg/Kg p,o. In kind it is functional. In a few lines:
as §1

Experiment [10] concerns Cavia porcellus. In words: Compound tested in vivo for inhibition of Bradykinin induced Bronchoconstriction in anaesthetized guinea pig.(P<0.01); % Inhibition at 3.2 mg/kg p.o. In kind it is functional. Particulars: route oral. In outline: as §1

The structures appear in SMILES notation. pIC50: −log10 of the molar value. A value given as a limit tells only on which side of the number the result lay.

Regarding `Cc1ccc(NC(=O)NCC(=O)N(C)c2ccc(Cl)c(COc3cccn4c(Br)c(C)nc34)c2Cl)cc1.Cl`, the figures for the pIC50 in [1] and in experiment [3] were 7.92 and 6.59, respectively. Also, the Inhibition in experiment [2] was 35%.
Regarding `CC(=O)Nc1ccc(/C=C/C(=O)NCC(=O)N(C)c2ccc(Cl)c(COc3cccn4c(Br)c(C)nc34)c2Cl)cn1.Cl.Cl`, the pIC50 is 9.42 in [1] and 8.62 in [3]. In experiment [4], the Inhibition is 76.4%.
With `Cc1nc2c(OCc3c(Cl)ccc(N(C)C(=O)CNC(=O)NCc4ccccc4)c3Cl)cccn2c1Br.Cl`, the pIC50 was 7.96 in experiment [1] and 6.24 in experiment [3]. Also, in experiment [5], the Inhibition stood at 24.1%.
With `Cc1nc2c(OCc3c(Cl)ccc(N(C)C(=O)CNC(=O)/C=C/c4ccc(N5CCCC5=O)cc4)c3Cl)cccn2c1Br.Cl`, the pIC50 in experiment [1] is 9.23; in experiment [3], 8.39. The Inhibition in experiment [6] is reported as 82%.
For `COCCNC(=O)c1cccc(NC(=O)NCC(=O)N(C)c2ccc(Cl)c(COc3cccn4c(Br)c(C)nc34)c2Cl)c1.Cl` the same measures were 9.10, 7.70 and 16.1%.
With `Cc1nc2c(OCc3c(Cl)ccc(N(C)C(=O)CNC(=O)Nc4cccc(C(=O)N(C)C)c4)c3Cl)cccn2c1Br.Cl`, the pIC50 was 9.12 in [1] and 7.70 in [3]. This compound had an Inhibition in experiment [6] of 23.2%.
The like results for `CC(=O)c1cccc(NC(=O)NCC(=O)N(C)c2ccc(Cl)c(COc3cccn4c(Br)c(C)nc34)c2Cl)c1.Cl` were, in that order, 9.10, 7.21 and 24.9%.
For `CC(=O)N(C)c1ccc(/C=C/C(=O)NCC(=O)N(C)c2ccc(Cl)c(COc3cccn4c(Br)c(C)nc34)c2Cl)cc1.Cl` the same measures were 8.96, 7.80 and 84.3%.
For `Cc1nc2c(OCc3c(Cl)ccc(N(C)C(=O)CNC(=O)NC(=O)c4ccccc4)c3Cl)cccn2c1Br`, the figures for the pIC50 in experiment [1] and in experiment [3] were 6.47 and 6.29, respectively.
The like results for `CCOC(=O)c1cccc(NC(=O)NCC(=O)N(C)c2ccc(Cl)c(COc3cccn4c(Br)c(C)nc34)c2Cl)c1` were, in that order, 8.66 and 6.82.
Consider `Cc1nc2c(OCc3c(Cl)ccc(N(C)C(=O)CNC(=O)Cc4ccccc4)c3Cl)cccn2c1Br.Cl`, for which the values for the pIC50 in experiment [1] and in experiment [3] were 8.28 and 6.17, respectively. This compound also gave an Inhibition in experiment [5] of 19.8%.
Take `CCCC(=O)NCC(=O)N(C)c1ccc(Cl)c(COc2cccn3c(Br)c(C)nc23)c1Cl`: the pIC50 in experiment [3] is 6.21. Moreover, in experiment [7], 1 mg/kg produced 52.7% inhibition in vivo.
`NC(N)=NCCC[C@@H](N)C(=O)N[C@@H](CCCN=C(N)N)C(=O)N1CCC[C@H]1C(=O)N1C[C@H](O)C[C@H]1C(=O)NCC(=O)N[C@@H](Cc1cccs1)C(=O)N[C@@H](CO)C(=O)N1Cc2ccccc2C[C@@H]1C(=O)N1[C@H](C(=O)N[C@@H](CCCN=C(N)N)C(=O)O)C[C@@H]2CCCC[C@@H]21` [ICATIBANT] gave a pIC50 in experiment [1] of 10.05.
`Cc1nc2c(OCc3c(Cl)ccc(N(C)C(=O)CNC(=O)/C=C/c4ccc(NS(C)(=O)=O)cc4)c3Cl)cccn2c1Br`: the values for the pIC50 in experiment [1] and in [3] were 8.41 and 8.32, respectively.
For `Cc1nc2c(OCc3c(Cl)ccc(N(C)C(=O)CNC(=O)COc4ccccc4)c3Cl)cccn2c1Br` the same measures were 8.38 and 6.29.
Turning to `CNC(=O)c1ccc(/C=C/C(=O)NCC(=O)N(C)c2ccc(Cl)c(COc3cccn4c(Br)c(C)nc34)c2Cl)cn1.Cl.Cl`, the pIC50 in experiment [1] was 9.44; in experiment [3] it was 8.04. For the same compound, in [6], the Inhibition is recorded as 89.4%.
Take `COCC(=O)Nc1cccc(NC(=O)NCC(=O)N(C)c2ccc(Cl)c(COc3cccn4c(Br)c(C)nc34)c2Cl)c1`: the figures for the pIC50 in experiment [1] and in experiment [3] were 8.57 and 7.12, respectively.
The like results for `Cc1ccccc1NC(=O)NCC(=O)N(C)c1ccc(Cl)c(COc2cccn3c(Br)c(C)nc23)c1Cl` were, in that order, 7.08 and 6.82.
For the compound `Cc1nc2c(OCc3c(Cl)ccc(N(C)C(=O)CNC(=O)/C=C/c4ccc(C(=O)N(C)C)nc4)c3Cl)cccn2c1Br.Cl.Cl`, the pIC50 was 9.36 in experiment [1] and 8.43 in experiment [3]. Moreover, the Inhibition in experiment [6] stood at 92.4%.
As to `Cc1nc2c(OCc3c(Cl)ccc(N(C)C(=O)CNC(=O)Nc4cccc(N)c4)c3Cl)cccn2c1Br`, the pIC50 was 7.82 in experiment [1] and below 6.00 in [3].
In turn, `CC(=O)NCC(=O)N(C)c1ccc(Cl)c(COc2cccn3c(Br)c(C)nc23)c1Cl.Cl` registered an Inhibition in experiment [8] of 94.2%. For the same compound, the pIC50 in experiment [3] is 5.39. In experiment [7], this compound registered an inhibition in vivo at 1 mg/kg of 62.3%.
Consider `CNC(=O)Nc1ccc(/C=C/C(=O)NCC(=O)N(C)c2ccc(Cl)c(COc3cccn4c(Br)c(C)nc34)c2Cl)cc1.Cl`, for which the pIC50 is 9.05 in [1] and 8.59 in experiment [3]. The Inhibition in [6] is reported as 18.8%.
As to `Cc1nc2c(OCc3c(Cl)ccc(N(C)C(=O)CNC(=O)Nc4cccc(C(=O)O)c4)c3Cl)cccn2c1Br`, the pIC50 in experiment [1] was 7.20; in experiment [3] it was 5.28.
For the compound `CNC(=O)c1ccc(/C=C/C(=O)NCC(=O)N(C)c2ccc(Cl)c(COc3cccn4c(Br)c(C)nc34)c2Cl)cc1.Cl`, the pIC50 in experiment [1] was 9.30; in experiment [3] it was 8.82. The same compound yielded an Inhibition in [9] of 53.2%.
`Cc1nc2c(OCc3c(Cl)ccc(N(C)C(=O)CNC(=O)Nc4ccccc4)c3Cl)cccn2c1Br`: the negative logarithm of the IC50 (pIC50) in experiment [1] is 8.85; in experiment [3] it was 6.82.
As for `Cc1nc2c(OCc3c(Cl)ccc(N(C)C(=O)CNC(=O)Nc4cccc(Cl)c4)c3Cl)cccn2c1Br.Cl`, the pIC50 in [1] was 8.42; in experiment [3] it was 5.72. In experiment [6], this compound gave an Inhibition of 14.5%.
The like results for `COc1cccc(NC(=O)NCC(=O)N(C)c2ccc(Cl)c(COc3cccn4c(Br)c(C)nc34)c2Cl)c1.Cl` were, in that order, 8.64, 6.70 and 0%.
In the case of `Cc1nc2c(OCc3c(Cl)ccc(N(C)C(=O)CNC(=O)CCc4ccccc4)c3Cl)cccn2c1Br`, the pIC50 was 8.85 in experiment [1] and 6.46 in experiment [3].
As to `Cc1nc2c(OCc3c(Cl)ccc(N(C)C(=O)CNC(=O)Nc4cccc(C#N)c4)c3Cl)cccn2c1Br.Cl`, the values for the pIC50 in experiment [1] and in experiment [3] were 8.85 and 6.72, respectively. Besides, the Inhibition in [6] is 4.7%.
Regarding `Cc1nc2c(OCc3c(Cl)ccc(N(C)C(=O)CNC(=O)CCCc4ccccc4)c3Cl)cccn2c1Br`, the pIC50 was 8.05 in [1] and 6.32 in experiment [3].
As for `Cc1cccc(NC(=O)NCC(=O)N(C)c2ccc(Cl)c(COc3cccn4c(Br)c(C)nc34)c2Cl)c1`, the pIC50 was 8.57 in [1] and 6.85 in [3]. In [10], this compound displayed an inhibition in vivo at 3.2 mg/kg of 27.4%.
For `CCNC(=O)NCC(=O)N(C)c1ccc(Cl)c(COc2cccn3c(Br)c(C)nc23)c1Cl`, in [8], the Inhibition amounted to 78.1%. In [3], this compound gave a pIC50 of 5.52. Also, in experiment [7], 1 mg/kg produced 57.2% inhibition in vivo.
Regarding `CCCCCC(=O)NCC(=O)N(C)c1ccc(Cl)c(COc2cccn3c(Br)c(C)nc23)c1Cl`, the pIC50 was 8.25 in experiment [1] and 6.62 in experiment [3].
For the compound `Cc1nc2c(OCc3c(Cl)ccc(N(C)C(=O)CNC(=O)/C=C\c4ccccc4)c3Cl)cccn2c1Br`, the results for the pIC50 in [1] and in experiment [3] were 9.11 and 6.92, respectively. The compound further came in with an inhibition in vivo at 1 mg/kg in experiment [7] of 0%.
For `Cc1nc2c(OCc3c(Cl)ccc(N(C)C(=O)CNC(=O)Nc4cccc([N+](=O)[O-])c4)c3Cl)cccn2c1Br` the same measures were 8.38, 6.74 and 13.6%.

As a reminder, the pIC50 is −log10 of the IC50, conventionally taken in molar units. The Inhibition is the percentage by which the read-out fell short of the control. In general, inhibition in vivo refers to the relative decrease from the control value, in per cent. A low value points to little suppression.

The values above are taken from ChEMBL document CHEMBL1131588, “A novel class of orally active non-peptide bradykinin B2 receptor antagonists. 2. Overcoming the species difference between guinea pig and man” (J Med Chem, 1998).
